These results are taken from PubChem BioAssay AID504382 (The Scripps Research Institute Molecular Screening Center, 2011).

About 460 (18%) of roughly 2,500 compounds were called active. Only a sample is shown. Values without a mark were called inactive.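 Rule for the calls: active = mean activation above a cutoff of low control average plus 3 SD from the earlier screen (cut at about 12% in these data); inactive = the rest.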

The assay is described as follows: compound fluorescence interference without thin filaments, confirmation, artefact control for cardiac RTF calcium sensitizer project, biochemical (AID 504382). The following applies: IANBD fluorescence interference counterscreen, buffer, EC20 Ca2+; at 7.2 µM; active compounds read high; scaled: EC20 calcium 0, EC100 calcium 100. In a few lines:
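Medium: MOPS buffer, 190 mM, with KCl, MgCl2, EGTA, NTA, DTT, pH 7.20; Dosing: one dose of 7.2 µM, 0.7% DMSO; Probe or stimulus: calcium at EC20 level, 0.472 mM final; Incubation: 15 min, 25 °C; Evaluation: compound fluorescence interference relative to control well signal range; Signal: fluorescence, 480/540 nm.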
Background: A counterscreen serves to expose hits that act by an unwanted route or on another target.
Regarding `Cc1cc(=O)c2c([nH]1)c(C)cc1[nH]c(C)c(C)c12`, the fluorescence artifact activation is 0.09%.

Regarding `Cc1cc(Br)c2c(c1)C(O)(N1CCCCC1C)C(=O)N2` (centres undefined), the fluorescence artifact activation was 1.99%.

For `Fc1ccc(-c2nc3ccncc3[nH]2)cc1`, the fluorescence artifact activation was 1.25%.

On to `Cc1cccc(CSc2ccc(-c3ccco3)nn2)c1`, for which the fluorescence artifact activation was 0.5%.

On to `CN1CCC[C@@H]1CCNC(=O)c1cccc2c1C(=O)c1ccc(N3CCCC3)cc1S2(=O)=O`, for which the fluorescence artifact activation was -0.09%.

Regarding `CC1(C)CC(=O)C=C(NCc2ccc(Cl)c(Cl)c2)C1`, the fluorescence artifact activation was -0.02%.

With `O=C(N/N=C/c1ccc([N+](=O)[O-])cc1)c1cc(-c2ccc3c(c2)OCO3)n[nH]1`, the fluorescence artifact activation was 0.03%.

With `CC(C)C[C@@H](CN=[N+]=[N-])N1CCN(C)CCC1=O`, the fluorescence artifact activation is 0.09%.

With `COC(=O)C1=C(C)NC(=O)/C1=C\N(C)C`, the fluorescence artifact activation was 5.29%.

As to `O=C(c1cnc2ccccc2n1)N1CCN(c2ccc(C(F)(F)F)cn2)CC1`, the fluorescence artifact activation was 5.21%.

Take `Cc1ccc2[nH]cc(/C=C/c3cc[n+](C)cc3)c2c1`: the fluorescence artifact activation was -0.07%.

Consider `c1ccc(Nc2nc3ccccc3n3cnnc23)cc1`, for which the fluorescence artifact activation was 0.03%.

As for `O=C(c1ccncc1)N(Cc1ccccc1)Cc1nc2ccccc2c(=O)[nH]1`, the fluorescence artifact activation is 0.03%.

As for `COc1ccc2[nH]c3c(c2c1)CCN1C(=O)C(CC(=O)NCCCn2ccnc2)C[C@H](C(=O)N2CCCCC2)[C@@]31C` (some centres undefined), the fluorescence artifact activation was -0.02%.

For the compound `O=S(=O)(c1ccc(F)cc1)N1CN(Cc2ccco2)c2nc3ccccc3nc21`, the fluorescence artifact activation was 8.07%.

Consider `O=C(C1=NN(c2ccccc2)C2C(=O)N(c3cccc(Cl)c3)C(=O)C12)c1ccccc1` (centres undefined), for which the fluorescence artifact activation is 9.7%.

For the compound `C=CCNc1oc(COc2ccc(C)cc2)nc1C#N`, the fluorescence artifact activation is 3.74%.

In the case of `N#C/C(=C/c1ccc(N2CCCCCC2)o1)c1ccc(Cl)cc1`, the fluorescence artifact activation is 12.3% (active).

In the case of `CC1=CC=CN2CC(O)CN=C12` (centres undefined), the fluorescence artifact activation was 3.77%.

Regarding `O/C=c1\ccc2cccc3nc(C(F)(F)F)nc1c23`, the fluorescence artifact activation was 1630% (active).

With `CCCCOC(=O)Cn1c2ccc(OC)cc2c2nc3ccccc3nc21`, the fluorescence artifact activation was 0.92%.

Turning to `Cc1cccc(C)c1NC(=O)CNC(=O)Cc1ccc(Br)cc1`, the fluorescence artifact activation is 0.05%.

`CN(Cc1ccccc1)C(=O)c1[nH]cnc1C(=O)NCc1ccccc1`: the fluorescence artifact activation is 12.7% (active).

Take `CC1CC(C)CN(S(=O)(=O)N2CCCC(C(=O)NC3CCCCC3)C2)C1` (centres undefined): the fluorescence artifact activation is 78.2% (active).

Take `CSC1=NSC2=NC(=O)/C(=C/c3coc4ccccc4c3=O)C(=N)N12`: the fluorescence artifact activation is 0.27%.

As for `CN(C)c1ccc(/C=C/C(=O)c2ccc(O)cc2)cc1`, the fluorescence artifact activation was -0.03%.

`CCN1CCN(Cc2c(O)ccc3c2O/C(=C\c2ccccc2)C3=O)CC1`: the fluorescence artifact activation is 2.91%.

On to `CCN1C(=O)[C@@H]2[C@@H](c3ccc(-c4cccc(Cl)c4)cc3)N3CCC[C@@]3(C(=O)OC)[C@@H]2C1=O`, for which the fluorescence artifact activation was 0.02%.

In the case of `O=C(c1ccc(COc2ccccc2Br)o1)N1N=C(C(F)F)CC1(O)C(F)F` (centres undefined), the fluorescence artifact activation was 8.57%.

Turning to `O=C(Nc1ccc(F)cc1F)c1ccc(COc2c(F)c(F)cc(F)c2F)o1`, the fluorescence artifact activation was -0.01%.

For `CCN(CC)c1ccc2cc(-c3nnc(-c4ccncc4)o3)c(=O)oc2c1`, the fluorescence artifact activation was 1.48%.

As for `Brc1ccc2[nH]c3nc(SCCN4CCOCC4)nnc3c2c1`, the fluorescence artifact activation was 0.16%.

With `CCN1CCc2c(sc(NC(=O)c3ccc(S(=O)(=O)N(C)c4ccccc4)cc3)c2C(=O)NC)C1`, the fluorescence artifact activation was 0.31%.

With `CCN(CC)c1ccc2cc(C(=O)NCc3ccc(F)cc3)c(=N)oc2c1`, the fluorescence artifact activation was 17.9% (active).

As for `N=c1c2c(ncn1Cc1ccco1)Oc1cc(O)ccc1C2c1ccccc1` (centres undefined), the fluorescence artifact activation is 20% (active).

Turning to `CCC(=Cc1ccccc1OC)c1ccncc1`, the fluorescence artifact activation was 3.06%.

With `CC1CC(C)CN(CCOCCSc2ccccc2)C1` (centres undefined), the fluorescence artifact activation is 28.4% (active).

With `CN1CCCc2cc3c(C(F)(F)F)cc(=O)oc3nc21`, the fluorescence artifact activation was 1.21%.

In the case of `CCOC(=O)Cc1csc(N(C)C)n1`, the fluorescence artifact activation is 0.08%.

Regarding `O=C(COC(=O)c1cc(-c2cccc3ccccc23)nc2ccccc12)NC1CCS(=O)(=O)C1` (centres undefined), the fluorescence artifact activation was 0.37%.

With `O=S(=O)(CCN(CCS(=O)(=O)C(F)(F)F)CC1CCCO1)C(F)(F)F` (centres undefined), the fluorescence artifact activation was 0.02%.

In the case of `O=C(Nc1ccccc1-c1ccccc1)c1ccc(Cl)c([N+](=O)[O-])c1`, the fluorescence artifact activation was 8.22%.

Regarding `CC(C)(C)NC(=O)NC(=O)Cn1ccsc1=N`, the fluorescence artifact activation is 40% (active).

`CC(C)(C)C(=O)/C=c1\s/c(=C\c2ccc(-c3ccc([N+](=O)[O-])cc3)o2)c(=O)n1CC(=O)NC(N)=O`: the fluorescence artifact activation is 7.12%.

On to `Fc1ccc(CNC(=S)NCc2ccc(F)cc2)cc1`, for which the fluorescence artifact activation is 12.3% (active).

For `CC(C(=O)N1CCc2ccccc2C1)N1C(=O)c2ccccc2C1=O` (centres undefined), the fluorescence artifact activation was 0.12%.

In the case of `COc1ccccc1N1CCN(C(=O)c2ccc(Cn3c(=O)[nH]c4ccsc4c3=O)cc2)CC1`, the fluorescence artifact activation was 51.1% (active).

For the compound `COc1ccc2nc3ccccc3[n+]([O-])c2c1`, the fluorescence artifact activation was 2.24%.

On to `C=C[C@@](C)(O)CC[C@@H]1[C@@]2(C)CCCC(C)(C)[C@@H]2CC[C@@]1(C)O`, for which the fluorescence artifact activation is 0.16%.

For the compound `COCC(=O)NC1CCN(S(=O)(=O)c2cccc(C(C)=O)c2)CC1`, the fluorescence artifact activation is 3.2%.

`CCOC(=O)CCc1c(C)nc(-n2[nH]c(C)c(CCO)c2=O)[nH]c1=O`: the fluorescence artifact activation was 0.03%.

Consider `CCSc1nnc(-c2sc3nnc(-c4ccccc4)c(-c4ccccc4)c3c2N)o1`, for which the fluorescence artifact activation is 0.15%.

`CC/C(=N/Nc1cccc(C)c1)c1cnnc(SC)n1`: the fluorescence artifact activation is 3.63%.

For `CC(C)CNC(=S)NC(=O)c1ccccc1Cl`, the fluorescence artifact activation was 32.2% (active).

With `COc1ccc2nc(C)cc(NCc3ccc(F)cc3)c2c1`, the fluorescence artifact activation is 0.15%.

Take `O=C(C1=NN[C@@H]2C(=O)N(c3ccccc3C(F)(F)F)C(=O)[C@H]12)c1ccc2ccccc2n1`: the fluorescence artifact activation was 22.3% (active).

Consider `N#C/C(=C/c1ccc(-c2ccccc2)o1)c1nc(-c2cccs2)cs1`, for which the fluorescence artifact activation was 19.2% (active).

On to `O=C(O)c1ccc2c(c1)S(=O)(=O)c1ccccc1C2=O`, for which the fluorescence artifact activation is 0.03%.

With `COc1ccc(C2(CNC(C)=O)CCCC2)cc1OC`, the fluorescence artifact activation is 0.1%.
